Test results: ChEMBL document CHEMBL1143602, “Evaluation of 8-arylsulfanyl, 8-arylsulfoxyl, and 8-arylsulfonyl adenine derivatives as inhibitors of the heat shock protein 90” (J Med Chem, 2005)
Several values for one entry are separate records, joined by “and”; a condition that tells them apart may be missing. Equal entries are not always repeated.

Experiments:
Heat shock protein HSP90 = Heat shock protein HSP90 (Homo sapiens, UniProt P07900+P08238); assay: Inhibition of Hsp90 protein as degradation of HER2 kinase in SKBr3 cells; format: functional, cell-based
SK-BR-3 = assay: Inhibitory concentration against SKBr3 cell line; format: functional, cell-based; conditions: Homo sapiens
Summary of the method: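 Sulforhodamine B growth assay in SKBr3 cells grown in DME:F12 with 10% FBS at 37 °C, 5% CO2, attached overnight. Drug or DMSO was added in triplicate and serially diluted 1:1. Cells were grown 72 h, fixed with TCA and stained with 0.4% SRB.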

[1] = biological target: Heat shock protein HSP 90-alpha (Mus musculus, UniProt P07901); assay: Displacement of 5 nM GM-BODIPY from mouse heat shock protein HSP90-alpha
RPTEC [2] = assay: Selective inhibition for renal proximal tubular epithelial cells (RPTEC) to that of SKBr3 cells; format: functional, Homo sapiens
[3] = biological target: T1, Heat shock protein HSP 90-alpha (Homo sapiens, UniProt P07900); assay: Effective concentration of compound against heat shock protein HSP90 determined in normal lung cells
[4] = biological target: T1, Heat shock protein HSP 90-alpha; assay: Effective concentration of compound against heat shock protein HSP90 determined in normal brain cells
[5] = biological target: T1, Heat shock protein HSP 90-alpha; assay: Effective concentration of compound against heat shock protein HSP90 determined in normal heart cells
[6] = biological target: T1, Heat shock protein HSP 90-alpha; assay: Effective concentration against heat shock protein HSP90-alpha in SKBr3 cells; format: functional, cell-based
RPTEC [7] = assay: Inhibitory concentration of compound against human renal proximal tubular epithelial cells (RPTEC) was determined; format: functional, cell-based
Summary of the method: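 Pre-seeded normal human renal proximal tubular epithelial cells were equilibrated 3 h at 37 °C, 5% CO2, then given fresh medium. Cells were treated with drug or DMSO for 72 h.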

[8] = biological target: T1, Heat shock protein HSP 90-alpha; assay: Effective concentration against heat shock protein HSP90-alpha in MDA-MB-468 cells; format: functional, cell-based

Row | SMILES | IC50 (Heat shock protein HSP90) [µM] | IC50 (SK-BR-3) [µM] | EC50 [1] [µM] | EC50 [6] | IC50 (RPTEC [7]) [µM] | EC50 [8] [µM] | Selectivity (RPTEC [2]) | EC50 [3] [µM] | EC50 [4] [µM] | EC50 [5] [µM]
1 | Nc1[nH]cnc2nc(Sc3cc(Cl)c(Cl)cc3Cl)nc1-2 | 47.8 | 36 | 15.4 | – | – | – | – | – | – | –
2 | C#CCCCn1c(Sc2cc(C)cc(C)c2)nc2c(N)ncnc21 | > 100 | 34.4 | 10.6 | – | – | – | – | – | – | –
3 | C#CCCCn1c(Sc2cc(OC)ccc2OC)nc2c(N)ncnc21 | 3.2 | 1.9 | 0.19 | 0.16 µM | 31.4 | – | 16.5 | > 75 | 30.5 | 66.3
4 | C#CCCCn1c(Sc2ccc(C(C)=O)cc2)nc2c(N)ncnc21 | > 150 | > 150 | 2.7 | – | – | – | – | – | – | –
5 | C#CCCCn1c(Sc2cc(C)ccc2C)nc2c(N)ncnc21 | 147 | 467 | 13.4 | – | – | – | – | – | – | –
6 | Nc1ncnc2[nH]c(Sc3cc(Cl)ccc3Cl)nc12 | 122 | 190 | 85.1 | – | – | – | – | – | – | –
7 | C#CCCCn1c(Sc2cc(Cl)ccc2Cl)nc2c(N)ncnc21 | 26.5 | 44.1 | 2.1 | – | – | – | – | – | – | –
8 | C#CCCCn1c(Sc2cc(C(F)(F)F)ccc2Cl)nc2c(N)ncnc21 | 35.9 | 21.5 | 3.7 | – | – | – | – | – | – | –
9 | C#CCCCn1c(Sc2ccc(-n3cccc3)cc2)nc2c(N)ncnc21 | 311 | 121 | > 100 | – | – | – | – | – | – | –
10 | C#CCCCn1c(Sc2ccc(Cl)cc2Cl)nc2c(N)ncnc21 | 355 | > 500 | 37.5 | – | – | – | – | – | – | –
11 | C#CCCCn1c(Sc2cc3c(cc2Br)OCO3)nc2c(N)ncnc21 | 0.3 | 0.2 | 0.03 | 0.02 µM | 4.1 | – | 20.5 | 14.7 | 40.2 | 65.3
12 | C#CCCCn1c(Sc2ccc(OC)cc2)nc2c(N)ncnc21 | 75 | 41.4 | 19.1 | – | – | – | – | – | – | –
13 | C#CCCCn1c(Sc2ccccc2OC(F)(F)F)nc2c(N)ncnc21 | 97 | 86 | 5.6 | – | – | – | – | – | – | –
14 | CCCCn1c(S(=O)(=O)c2cccc(OC)c2)nc2c(N)ncnc21 | 125 | 57.2 | > 50 | – | – | – | – | – | – | –
15 | Nc1[nH]cnc2nc(Sc3cc(C(F)(F)F)ccc3Cl)nc1-2 | 314 | 130 | 90.7 | – | – | – | – | – | – | –
16 | C#CCCCn1c(Sc2ccc(C)cc2C)nc2c(N)ncnc21 | – | 31.8 | 8.6 | – | – | – | – | – | – | –
17 | C#CCCCn1c(Sc2ccc(Cl)cc2)nc2c(N)ncnc21 | 44.7 | 30.2 | 3.4 | – | – | – | – | – | – | –
18 | C#CCCCn1c(S(=O)(=O)c2cccc(OC)c2)nc2c(N)ncnc21 | 157 | 41.2 | > 50 | – | – | – | – | – | – | –

Second part, led by results:

Row | IC50 (Heat shock protein HSP90) [µM] | IC50 (SK-BR-3) [µM] | EC50 [1] [µM] | EC50 [6] | IC50 (RPTEC [7]) [µM] | EC50 [8] [µM] | SMILES | Selectivity (RPTEC [2]) | EC50 [3] [µM] | EC50 [4] [µM] | EC50 [5] [µM]
19 | 70.3 | 63.4 | 3.5 | – | – | – | COc1cccc([S+]([O-])c2nc3c(N)ncnc3n2CCOC(C)C)c1 (configuration not stated) | – | – | – | –
20 | > 400 | 108 | 34.9 | – | – | – | C#CCCCn1c(Sc2ccccc2OC)nc2c(N)ncnc21 | – | – | – | –
21 | 53.7 | 37.7 | 4.6 | – | – | – | CCCCn1c(Sc2cccc(OC)c2)nc2c(N)ncnc21 | – | – | – | –
22 | 10.5 | 16.8 | – | 1.6 µM | – | 1.4 | C#CCCCn1c(Cc2cc(OC)c(OC)c(OC)c2)nc2c(N)nc(F)nc21 | – | – | – | –
23 | 28.7 | 71.1 | – | 5.1 µM and 3.6 µM | > 200 | 5.8 | COc1cc(Cc2nc3c(N)ncnc3n2CCOC(C)C)cc(OC)c1OC | >100 | – | – | –
24 | 170 | 57.6 | > 50 | – | – | – | COc1cccc(S(=O)(=O)c2nc3c(N)ncnc3n2CCOC(C)C)c1 | – | – | – | –
25 | 58.3 | 16.1 | 5 | – | – | – | COc1cc(Sc2nc3c(N)ncnc3n2CCOC(C)C)c(Cl)cc1Cl | – | – | – | –
26 | 43.9 | 66.2 | 2.3 | – | – | – | COc1cc([S+]([O-])c2nc3c(N)ncnc3n2CCOC(C)C)cc(OC)c1OC (configuration not stated) | – | – | – | –
27 | 13.8 | 10.1 | 2.1 | – | – | – | COc1c(Cl)c(Sc2nc3c(N)ncnc3n2CCOC(C)C)c(Cl)c(OC)c1OC | – | – | – | –
28 | > 150 | > 150 | 2 | – | – | – | C#CCCCn1c(Sc2ccc(OC)cc2OC)nc2c(N)ncnc21 | – | – | – | –
29 | 23.5 | 41.2 | 2.5 | – | – | – | COc1cc(Sc2nc3c(N)nc(F)nc3n2CCOC(C)C)cc(OC)c1OC | – | – | – | –
